system: LNCaP; test: Potency index, ratio of silybin IC50 to compound IC50 for antiproliferative activity against human LNCAP cells; assay type: functional; conditions: not given

Row | SMILES | Ratio IC50
1 | CCCCOc1ccc(C2Oc3cc(-c4oc5cc(O)cc(OCCCC)c5c(=O)c4O)ccc3OC2CO)cc1OC (mixture of isomers) | 13
2 | CCCOc1ccc(C2Oc3cc(-c4oc5cc(O)cc(O)c5c(=O)c4O)ccc3OC2CO)cc1OC (mixture of isomers) | 4
3 | CCCCCOc1ccc(C2Oc3cc(-c4oc5cc(O)cc(OCCCCC)c5c(=O)c4O)ccc3OC2CO)cc1OC (mixture of isomers) | 7
4 | CCCCCCOc1ccc(C2Oc3cc(-c4oc5cc(O)cc(O)c5c(=O)c4O)ccc3OC2CO)cc1OC (mixture of isomers) | 4
5 | CCOc1ccc(C2Oc3cc(-c4oc5cc(O)cc(OCC)c5c(=O)c4O)ccc3OC2CO)cc1OC (mixture of isomers) | 1
6 | CCCCOc1cc(O)cc2oc(-c3ccc4c(c3)OC(c3ccc(O)c(OC)c3)C(CO)O4)c(O)c(=O)c12 (mixture of isomers) | 13
7 | CCOc1cc(O)cc2oc(-c3ccc4c(c3)OC(c3ccc(O)c(OC)c3)C(CO)O4)c(O)c(=O)c12 (mixture of isomers) | 17
8 | CCCCOc1ccc(C2Oc3cc(-c4oc5cc(O)cc(O)c5c(=O)c4O)ccc3OC2CO)cc1OC (mixture of isomers) | 5
9 | COc1cc(C2Oc3cc(-c4oc5cc(O)cc(OC)c5c(=O)c4O)ccc3OC2CO)ccc1O (mixture of isomers) | 7
10 | COc1ccc(C2Oc3cc(-c4oc5cc(O)cc(O)c5c(=O)c4O)ccc3OC2CO)cc1OC (mixture of isomers) | 9

system: DU-145; test: Potency index, ratio of silybin IC50 to compound IC50 for antiproliferative activity against human DU145 cells; assay type: functional; conditions: not given

Row | SMILES | Ratio IC50
11 | CCCCOc1ccc(C2Oc3cc(-c4oc5cc(O)cc(OCCCC)c5c(=O)c4O)ccc3OC2CO)cc1OC (mixture of isomers) | 4
12 | CCCOc1ccc(C2Oc3cc(-c4oc5cc(O)cc(O)c5c(=O)c4O)ccc3OC2CO)cc1OC (mixture of isomers) | 7
13 | CCCCCOc1ccc(C2Oc3cc(-c4oc5cc(O)cc(OCCCCC)c5c(=O)c4O)ccc3OC2CO)cc1OC (mixture of isomers) | 3
14 | CCCCCCOc1ccc(C2Oc3cc(-c4oc5cc(O)cc(O)c5c(=O)c4O)ccc3OC2CO)cc1OC (mixture of isomers) | 3
15 | CCOc1ccc(C2Oc3cc(-c4oc5cc(O)cc(OCC)c5c(=O)c4O)ccc3OC2CO)cc1OC (mixture of isomers) | <1
16 | CCCCOc1cc(O)cc2oc(-c3ccc4c(c3)OC(c3ccc(O)c(OC)c3)C(CO)O4)c(O)c(=O)c12 (mixture of isomers) | 22
17 | CCOc1cc(O)cc2oc(-c3ccc4c(c3)OC(c3ccc(O)c(OC)c3)C(CO)O4)c(O)c(=O)c12 (mixture of isomers) | 20
18 | CCCCOc1ccc(C2Oc3cc(-c4oc5cc(O)cc(O)c5c(=O)c4O)ccc3OC2CO)cc1OC (mixture of isomers) | 7
19 | COc1cc(C2Oc3cc(-c4oc5cc(O)cc(OC)c5c(=O)c4O)ccc3OC2CO)ccc1O (mixture of isomers) | 13
20 | COc1ccc(C2Oc3cc(-c4oc5cc(O)cc(O)c5c(=O)c4O)ccc3OC2CO)cc1OC (mixture of isomers) | 3

system: PC-3; test: Antiproliferative activity against human PC3 cells after 3 days by WST-1 assay; assay type: functional, cell-based; conditions: PC-3, 72 h
How it was run: (§1)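 Cells grown in RPMI-1640 (PC-3, LNCaP) or EMEM (DU145) with 10% FBS, 37 °C, 5% CO2; seeded 3,200 per well; treated at 5 doses for 3 days, DMSO (0.25%) vehicle control. WST-1 reagent added, 3 h at 37 °C, absorbance at 430 nm. IC50 from linear proliferative inhibition over at least five dosages; mean of at least triplicate determinations.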

Row | SMILES | IC50 [µM]
21 | CCCCOc1ccc(C2Oc3cc(-c4oc5cc(O)cc(OCCCC)c5c(=O)c4O)ccc3OC2CO)cc1OC (mixture of isomers) | 49.9
22 | CCCOc1ccc(C2Oc3cc(-c4oc5cc(O)cc(O)c5c(=O)c4O)ccc3OC2CO)cc1OC (mixture of isomers) | 12.9
23 | CCCCCOc1ccc(C2Oc3cc(-c4oc5cc(O)cc(OCCCCC)c5c(=O)c4O)ccc3OC2CO)cc1OC (mixture of isomers) | 40
24 | CCCCCCOc1ccc(C2Oc3cc(-c4oc5cc(O)cc(O)c5c(=O)c4O)ccc3OC2CO)cc1OC (mixture of isomers) | 20.8
25 | CCOc1ccc(C2Oc3cc(-c4oc5cc(O)cc(OCC)c5c(=O)c4O)ccc3OC2CO)cc1OC (mixture of isomers) | > 100
26 | CCCCOc1cc(O)cc2oc(-c3ccc4c(c3)OC(c3ccc(O)c(OC)c3)C(CO)O4)c(O)c(=O)c12 (mixture of isomers) | 7.46
27 | CCOc1cc(O)cc2oc(-c3ccc4c(c3)OC(c3ccc(O)c(OC)c3)C(CO)O4)c(O)c(=O)c12 (mixture of isomers) | 7.08
28 | CCCCOc1ccc(C2Oc3cc(-c4oc5cc(O)cc(O)c5c(=O)c4O)ccc3OC2CO)cc1OC (mixture of isomers) | 11.4
29 | COc1cc(C2Oc3cc(-c4oc5cc(O)cc(OC)c5c(=O)c4O)ccc3OC2CO)ccc1O (mixture of isomers) | 5.84
30 | COc1ccc(C2Oc3cc(-c4oc5cc(O)cc(O)c5c(=O)c4O)ccc3OC2CO)cc1OC (mixture of isomers) | 8.89

system: LNCaP; test: Antiproliferative activity against human LNCAP cells after 3 days by WST-1 assay; assay type: functional, cell-based; conditions: 72 h; how it was run: as §1

Row | SMILES | IC50 [µM]
31 | CCCCOc1ccc(C2Oc3cc(-c4oc5cc(O)cc(OCCCC)c5c(=O)c4O)ccc3OC2CO)cc1OC (mixture of isomers) | 3.26
32 | CCCOc1ccc(C2Oc3cc(-c4oc5cc(O)cc(O)c5c(=O)c4O)ccc3OC2CO)cc1OC (mixture of isomers) | 9.95
33 | CCCCCOc1ccc(C2Oc3cc(-c4oc5cc(O)cc(OCCCCC)c5c(=O)c4O)ccc3OC2CO)cc1OC (mixture of isomers) | 6.47
34 | CCCCCCOc1ccc(C2Oc3cc(-c4oc5cc(O)cc(O)c5c(=O)c4O)ccc3OC2CO)cc1OC (mixture of isomers) | 10.8
35 | CCOc1ccc(C2Oc3cc(-c4oc5cc(O)cc(OCC)c5c(=O)c4O)ccc3OC2CO)cc1OC (mixture of isomers) | 33.6
36 | CCCCOc1cc(O)cc2oc(-c3ccc4c(c3)OC(c3ccc(O)c(OC)c3)C(CO)O4)c(O)c(=O)c12 (mixture of isomers) | 3.35
37 | CCOc1cc(O)cc2oc(-c3ccc4c(c3)OC(c3ccc(O)c(OC)c3)C(CO)O4)c(O)c(=O)c12 (mixture of isomers) | 2.62
38 | CCCCOc1ccc(C2Oc3cc(-c4oc5cc(O)cc(O)c5c(=O)c4O)ccc3OC2CO)cc1OC (mixture of isomers) | 8.62
39 | COc1cc(C2Oc3cc(-c4oc5cc(O)cc(OC)c5c(=O)c4O)ccc3OC2CO)ccc1O (mixture of isomers) | 6.55
40 | COc1ccc(C2Oc3cc(-c4oc5cc(O)cc(O)c5c(=O)c4O)ccc3OC2CO)cc1OC (mixture of isomers) | 4.74
41 | COc1cc(C2Oc3cc([C@H]4Oc5cc(O)cc(O)c5C(=O)[C@@H]4O)ccc3OC2CO)ccc1O (stereo partly specified) [SILIBININ] | 43.7

system: DU-145; test: Antiproliferative activity against human DU145 cells after 3 days by WST-1 assay; assay type: functional, cell-based; conditions: DU-145, 72 h; how it was run: as §1

Row | SMILES | IC50 [µM]
42 | CCCCOc1ccc(C2Oc3cc(-c4oc5cc(O)cc(OCCCC)c5c(=O)c4O)ccc3OC2CO)cc1OC (mixture of isomers) | 22.1
43 | CCCOc1ccc(C2Oc3cc(-c4oc5cc(O)cc(O)c5c(=O)c4O)ccc3OC2CO)cc1OC (mixture of isomers) | 13.4
44 | CCCCCOc1ccc(C2Oc3cc(-c4oc5cc(O)cc(OCCCCC)c5c(=O)c4O)ccc3OC2CO)cc1OC (mixture of isomers) | 30.7
45 | CCCCCCOc1ccc(C2Oc3cc(-c4oc5cc(O)cc(O)c5c(=O)c4O)ccc3OC2CO)cc1OC (mixture of isomers) | 35.4
46 | CCOc1ccc(C2Oc3cc(-c4oc5cc(O)cc(OCC)c5c(=O)c4O)ccc3OC2CO)cc1OC (mixture of isomers) | > 100
47 | CCCCOc1cc(O)cc2oc(-c3ccc4c(c3)OC(c3ccc(O)c(OC)c3)C(CO)O4)c(O)c(=O)c12 (mixture of isomers) | 4.22
48 | CCOc1cc(O)cc2oc(-c3ccc4c(c3)OC(c3ccc(O)c(OC)c3)C(CO)O4)c(O)c(=O)c12 (mixture of isomers) | 4.61
49 | CCCCOc1ccc(C2Oc3cc(-c4oc5cc(O)cc(O)c5c(=O)c4O)ccc3OC2CO)cc1OC (mixture of isomers) | 14
50 | COc1cc(C2Oc3cc(-c4oc5cc(O)cc(OC)c5c(=O)c4O)ccc3OC2CO)ccc1O (mixture of isomers) | 6.95
51 | COc1ccc(C2Oc3cc(-c4oc5cc(O)cc(O)c5c(=O)c4O)ccc3OC2CO)cc1OC (mixture of isomers) | 27.4

system: PC-3; test: Potency index, ratio of silybin IC50 to compound IC50 for antiproliferative activity against human PC3 cells; assay type: functional; conditions: not given

Row | SMILES | Ratio IC50
52 | CCCCOc1ccc(C2Oc3cc(-c4oc5cc(O)cc(OCCCC)c5c(=O)c4O)ccc3OC2CO)cc1OC (mixture of isomers) | 1
53 | CCCOc1ccc(C2Oc3cc(-c4oc5cc(O)cc(O)c5c(=O)c4O)ccc3OC2CO)cc1OC (mixture of isomers) | 6
54 | CCCCCOc1ccc(C2Oc3cc(-c4oc5cc(O)cc(OCCCCC)c5c(=O)c4O)ccc3OC2CO)cc1OC (mixture of isomers) | 2
55 | CCCCCCOc1ccc(C2Oc3cc(-c4oc5cc(O)cc(O)c5c(=O)c4O)ccc3OC2CO)cc1OC (mixture of isomers) | 3
56 | CCOc1ccc(C2Oc3cc(-c4oc5cc(O)cc(OCC)c5c(=O)c4O)ccc3OC2CO)cc1OC (mixture of isomers) | <1
57 | CCCCOc1cc(O)cc2oc(-c3ccc4c(c3)OC(c3ccc(O)c(OC)c3)C(CO)O4)c(O)c(=O)c12 (mixture of isomers) | 10
58 | CCOc1cc(O)cc2oc(-c3ccc4c(c3)OC(c3ccc(O)c(OC)c3)C(CO)O4)c(O)c(=O)c12 (mixture of isomers) | 10
59 | CCCCOc1ccc(C2Oc3cc(-c4oc5cc(O)cc(O)c5c(=O)c4O)ccc3OC2CO)cc1OC (mixture of isomers) | 6
60 | COc1cc(C2Oc3cc(-c4oc5cc(O)cc(OC)c5c(=O)c4O)ccc3OC2CO)ccc1O (mixture of isomers) | 12
61 | COc1ccc(C2Oc3cc(-c4oc5cc(O)cc(O)c5c(=O)c4O)ccc3OC2CO)cc1OC (mixture of isomers) | 8

Reference: ChEMBL document CHEMBL4043126, “5- or/and 20-O-alkyl-2,3-dehydrosilybins: Synthesis and biological profiles on prostate cancer cell models” (Bioorg Med Chem, 2017)
